The full list was thinned out, with hits kept by preference.
CHOP inh: inhibitors of CHOP induction in ER stress response; CHO-K1 CHOP-promoter luciferase, tunicamycin-induced, 15-18 h; 3.8% of 220,000 active; inhibition, % at 10 µM; AID 2732;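 active = compounds that reduced the stress-induced luciferase reporter signal by more than about 70% of percent inhibition, limit read from the data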;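 note: 0% = tunicamycin plus vehicle and 100% = wells without tunicamycin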
UPR XBP1 act: activators of adaptive arm of unfolded protein response (XBP1); CHO-XBP1 luciferase reporter, IRE1-XBP1 UPR activation, luminescence; percent of tunicamycin response, DMSO as zero; activation, % at 20 µM; 0.33% of 330,000 active; AID 463104;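 active = versus positive control, 20 µM dose yields 30% or more activation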;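 note: 100% = tunicamycin at 10 µg/mL and 0% = DMSO only wells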
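Material: CHO-XBP1 cells stably carrying IRE1-XBP1-driven luciferase reporter / Amount: 1000 cells per well / Compound: 20 µM, 1% DMSO / Times: 6 h treatment, 37 °C / Detection: luciferase luminescence / Measure: % activation of reporter signal versus tunicamycin and DMSO controls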
697 NFkB inh: inhibitors of the PMA/ionomycin-induced NF-kB reporter in 697 B cells | AID 435022 | 697 B-cell NF-kB luciferase reporter, 16 h | 0.33% of 330,000 active | inhibition, % at 4 µM; in the data active = inhibition above about 35%
Jurkat NFkB inh: lowers PMA/ionomycin-induced NF-kB signal in Jurkat cells; AID 435003; 0.53% of 330,000 active; inhibition, % at 4 µM; PMA/ionomycin-induced NF-kB luciferase reporter, luminescence; in the data active = inhibition above about 50%
UPR CHOP act: activators of apoptotic arm of unfolded protein response (CHOP); CHO-CHOP luciferase reporter, UPR activation, luminescence; percent of tunicamycin response over DMSO baseline; activation, % at 10 µM; 0.34% of 330,000 active; AID 449763;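 active = at 10 µM dose, activation of 40% or more, normalized to positive control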;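 note: 100% = tunicamycin at 10 µg/mL and 0% = DMSO alone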
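System: CHO-CHOP luciferase reporter cell line; amount: 500 cells/well; buffer or medium: F12 medium containing 10% fetal bovine serum; incubation: 6 h compound exposure at 37 °C after overnight seeding; measured by: luciferase luminescence after 10 min with Steady-Glo reagent; evaluation: % reporter activation, DMSO baseline versus tunicamycin full activation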
Starred values were filed as active, the others as inactive; / = no result shown.

SMILES	CHOP inh	UPR XBP1 act	697 NFkB inh	Jurkat NFkB inh	UPR CHOP act
Oc1ccc(NCc2ccccc2OCc2ccccc2F)cc1	85*	9	16	-3	3
Nc1cc(=O)[nH]c(SCC(=O)N2N=C(c3ccc4ccccc4c3)CC2c2ccccc2)n1 (centres undefined)	86*	-1	-23	-10	0
Cc1cc(OCC(=O)NCC(c2ccc(F)cc2)N2CCOCC2)ccc1Cl (centres undefined)	/	-1	10	-3	0
Cn1c(=O)c(C(=O)CN2CCCc3ccccc32)c(N)n(Cc2ccccc2)c1=O	77*	-1	3	11	1
CCCCCCCc1ccc(-c2ccc(O)cc2)nc1	96*	2	-151	-23	8
COc1cccc(NC(=O)Nc2ccc(Cc3ccncc3)cc2)c1	70*	-1	-8	-16	1
CCc1ccc(NC(=O)Cn2c(=O)n(CCCC(=O)NCc3ccco3)c(=O)c3ccccc32)cc1	76*	-2	-9	-1	1
COc1cccc(NC(=O)Nc2ccc(C)c(Cl)c2)c1	88*	0	-54	-88	8
O=Cc1ccc(C(=O)OCC(=O)NC(=O)Nc2ccccc2F)cc1	/	-1	18	10	1
O=C(Cc1ccccc1)Nc1ncccn1	/	0	6	0	0
COc1ccc(NC(=O)C2CCN(S(=O)(=O)c3cccs3)CC2)cc1OC	/	-2	21	8	-1
Cc1ccc(Cl)cc1NC(=S)N(Cc1cccs1)C1CCCC1	82*	-3	-18	3	0
N#C/C(=N/Nc1ccc(OC(F)(F)F)cc1)C(N)=S	74*	5	-61	-39	11
COc1ccc(C(=O)NCCNC(=O)c2ccc(OC)cc2)cc1	/	-3	3	6	-2
CCOC(=O)c1cc(-c2ccccc2)n(CC(=O)Nc2ccc(OC)c(OC)c2)c1C	100*	2	4	-8	-1
c1ccc2sc(N3CCOCC3)nc2c1	15	-1	-15	-28	1
O=C(N/N=C/c1cccs1)c1cc(-c2ccncc2)nc2ccccc12	4	/	/	/	/
O=C1c2ccccc2C2=Nc3ccccc3SC(c3cccc(F)c3)C12 (centres undefined)	74*	-1	-50	32	2
Cc1ccc(-c2nnn(CC(=O)N(CC3CCCO3)C(C(=O)NC3CCCC3)c3ccc(F)cc3)n2)o1 (centres undefined)	80*	-3	-3	3	-1
CCCSc1nc2c(cnn2-c2ccccc2)c(=O)[nH]1	80*	2	-13	1	-1
COc1cccc(NC(=O)CSc2nc3c(c(=O)n2C)SC(C)C3)c1 (centres undefined)	79*	-1	-26	2	-1
O=C(Cc1ccc([N+](=O)[O-])cc1)N/N=C/c1cccs1	/	-3	-2	17	1
CN(C)c1nc(Nc2ccc(Cl)cc2)nc(OCC#N)n1	73*	2	-10	9	-1
Cc1cc(C)n(-c2ccc(C(=O)NCC(=O)Nc3cc(Cl)ccc3Cl)cc2)n1	/	-4	13	4	1
COCCN1C(=O)c2cc(C(=O)Nc3ccc(C)c(F)c3)ccc2C1Nc1ccc(C)c(F)c1 (centres undefined)	46	2	2	-10	3
SMILES	CHOP inh	UPR XBP1 act	697 NFkB inh	Jurkat NFkB inh	UPR CHOP act
CCc1ccc(S(=O)(=O)/N=C2\C=CC(=O)c3ccccc32)cc1	-30	18	-4	9	14
Cc1c(NS(=O)(=O)c2cc(C(=O)NCc3ccco3)cc(Cl)c2Cl)c(=O)n(-c2ccccc2)n1C	/	-5	11	7	1
Cc1ccc(NS(=O)(=O)c2ccc(N3CCN(c4ccc(O)cc4)CC3)c([N+](=O)[O-])c2)c(C)c1	73*	1	-34	6	1
C=CCn1c(SCC(=O)Nc2sccc2C(N)=O)nc2sc(CC)cc2c1=O	51	1	-52	-4	-2
Cc1ccc(S(=O)(=O)Nc2nc3ccccc3nc2Nc2cccc(S(=O)(=O)N3CCCC3)c2)cc1	31	0	-42	-11	2
O=C(NC(=S)Nc1ccc2[nH]c(=O)[nH]c2c1)c1cccc(F)c1	/	0	-6	-5	1
CC1CCN(c2nc3c(c(=O)n(C)c(=O)n3C)n2CCSc2nc3ccccc3s2)CC1	76*	4	-82	-3	5
CCOC(=O)c1c(C)[nH]c(C(=O)OCC(=O)NCc2ccccc2)c1C	/	3	5	-4	2
COc1cc(C(=O)OCC(=O)Nc2c(F)cccc2F)cc(OC)c1C	94*	-4	12	-7	-1
Cc1ccc(C(C)C)c(OCCCN(C)Cc2ccccc2)c1	75*	-1	7	-7	1
O=C1CN(C(=O)c2ccc(Br)o2)C(c2ccccc2)c2cc(Cl)ccc2N1 (centres undefined)	84*	0	4	-11	-1
CC1CCCCN1CC(O)COCc1ccc(Cl)cc1 (centres undefined)	/	0	-1	22	0
COc1ccccc1C(O)P(=O)(OC1CCCCC1)OC1CCCCC1 (centres undefined)	5	-2	1	4	0
C=C(C(=O)Oc1ccccc1C(C)(C)C)c1ccccc1	/	1	-1	3	193*
Cc1cc(C2=CC(=O)C[C@H](c3ccc4c(c3)OCO4)C2)ccc1F	/	1	7	24	0
CC(C)CC(=O)NC(=S)NNC(=O)c1ccc(NC(=O)C2CCCCC2)cc1	72*	2	7	13	1
CCCOc1ccc(Cl)cc1/C=C1/C(=O)ON=C1C	/	-8	1	-13	1
COc1ccc(NC(=S)NC(=O)/C=C/c2ccco2)cc1	-36	2	-44	2	6
CC(=O)O/N=C1\C(=O)N(Cc2ccc(C)cc2)c2ccccc21	53	-5	4	9	-1
Cc1ccc(NCc2ccccc2OCc2ccccc2F)cc1	85*	0	-2	12	0
CCCNC(=O)C(Cc1ccccc1C)NC(=O)c1ccc(C(F)(F)F)cc1 (centres undefined)	/	4	7	2	0
Cc1cccc(N2CCN(C(=S)Nc3ccc4nc(N5CCN(C)CC5)cc(C)c4c3)CC2)c1C	105*	/	/	/	/
O=C(c1ccc(COc2ccccc2Cl)o1)N1N=C(C(F)F)CC1(O)C(F)F (centres undefined)	75*	-3	22	8	0
Cc1cccc(NC(=O)C2C(c3ccccc3)C2(Cl)Cl)c1 (centres undefined)	74*	3	1	2	0
O=C(/C(=C/O)N=Nc1ccccc1)c1ccc(Cl)cc1	92*	5	2	-17	4
Cc1ccc(NC(=O)Cn2cncc2-c2ccc([N+](=O)[O-])cc2)cc1C	81*	3	-27	-24	-1

Bioassay records (PubChem BioAssay)
